Results on one compound are retold here after ChEMBL document CHEMBL3297742, “Tetrahydronaphthyridine and dihydronaphthyridinone ethers as positive allosteric modulators of the metabotropic glutamate receptor 5 (mGlu₅)” (J Med Chem, 2014).

Values after ≈ are worked out from the molar mass of the structure shown.

A short description of series [1]: Ratio of unbound drug level in brain to plasma in rat. Type of series: ADME, cell-free. The procedure, abridged:
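Kp,uu derived from the in vivo brain:plasma ratio and in vitro rat fu,plasma/fu,brain, with the binding values from rat plasma protein and rat brain homogenate binding experiments.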

Series [2] addresses Metabotropic glutamate receptor 6 (Rattus norvegicus, UniProt P35349). The experiment in a line: Positive allosteric modulator activity at rat mGlu6 receptor expressed in HEK293 cells assessed as glutamate-induced GIRK channel-mediated thallium flux treated 140s prior to gluatamate challenge by fluorescence analysis. Type of series: cell-based. The procedure, abridged: (§1)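 HEK293-GIRK cells expressing rat mGlu2, 3, 4, 6, 7 or 8, 15000 cells/well. Vehicle or 10 µM compound added, then 140 s later a glutamate CRC (L-AP4 for mGlu7) in thallium buffer (12 mM thallium sulfate, 10 mM HEPES). Thallium flux through GIRK read by fluorescence.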

For series [3], the system named is Rattus norvegicus. Put plainly: Toxicity in Sprague-Dawley rat assessed as somatomotor nervous system deficit at 100 mg/kg, po measured up to 4 hrs by irwin neurological test. The class given is organism-based. More on the design: dose 100 mg/kg, route oral. To be noted: in vivo. The procedure, abridged:
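Male Sprague–Dawley rats (250–300 g) scored at baseline, then given vehicle (20% HP-β-CD) or 100 mg/kg po (n = 6 each). Modified Irwin battery repeated at 30 min, 1 h and 4 h; each end point scored 0, 1 or 2; significance taken at p ≤ 0.05.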

A short description of series [4]: Solubility of the compound in fasted simulated intestinal fluid at pH 7.2 after 24 hrs. Type of series: ADME. To be noted: simulated gi fluid, pH 7.2, 24 h. The procedure, abridged: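 Solubility in fasted simulated intestinal fluid (FaSSIF), pH 7.2.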
In series [5] the test system is Plasma. Put plainly: Fraction unbound in rat plasma. The class given is ADME, cell-free.
The target in series [6] is Cytochrome P450 3A4 (Homo sapiens, UniProt P08684). Put plainly: Inhibition of CYP3A4 in human liver microsomes. Type of series: ADME. A digest of the protocol:
(§2)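 CYP1A2, 2C9, 2D6 and 3A4 inhibition measured together in a cocktail assay with human liver microsomes and known probe substrates; IC50 determined.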
For orientation: Microsomes from liver hold many membrane-bound enzymes, among them those of drug oxidation.

Series [7] deals with Plasma. Put plainly: Fraction unbound in human plasma. Type of series: ADME, cell-free.
For series [8], the target named is Cytochrome P450 2C9 (Homo sapiens, UniProt P11712). The experiment in a line: Inhibition of CYP2C9 in human liver microsomes. Type of series: ADME. A digest of the protocol: as §2
Series [9] has as its system Rattus norvegicus. Put plainly: Toxicity in Sprague-Dawley rat assessed as motor output at 30 to 100 mg/kg, po after 30 mins by rotarod test. The class given is organism-based. Also on record: dose 30-100 mg/kg, route oral. The following applies: in vivo, 0.5 h. A digest of the protocol:
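Male Sprague–Dawley rats (250–300 g) trained twice on a 20 rpm rotarod (120 s trials); animals below 85 s at baseline were excluded. Rats received 30, 56.6 or 100 mg/kg po in 20% HP-β-CD or vehicle (n = 6) and were tested 30 min later in a 120 s trial; time on the rod was recorded, with a 120 s cutoff.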
On the technique in general: Falling from the rotarod earlier than controls is read as motor impairment.

Series [10] concerns the target T1, Cytochrome P450 1A2 (Homo sapiens, UniProt P05177).
T1 sequence (P05177 whole entry): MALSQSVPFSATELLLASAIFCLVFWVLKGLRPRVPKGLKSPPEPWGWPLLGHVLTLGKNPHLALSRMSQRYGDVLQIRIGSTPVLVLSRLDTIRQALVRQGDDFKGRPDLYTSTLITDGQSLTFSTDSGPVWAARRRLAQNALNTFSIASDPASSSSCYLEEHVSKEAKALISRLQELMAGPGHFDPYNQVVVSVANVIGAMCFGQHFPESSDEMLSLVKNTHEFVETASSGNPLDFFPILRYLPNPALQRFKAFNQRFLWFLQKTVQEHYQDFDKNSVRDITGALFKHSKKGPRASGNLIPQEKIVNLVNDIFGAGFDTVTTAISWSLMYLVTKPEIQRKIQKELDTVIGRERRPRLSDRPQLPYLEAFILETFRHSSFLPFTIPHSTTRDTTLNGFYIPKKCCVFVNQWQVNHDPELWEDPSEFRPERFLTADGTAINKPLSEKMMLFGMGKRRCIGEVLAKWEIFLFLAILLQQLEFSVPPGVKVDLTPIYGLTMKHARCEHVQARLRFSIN
The experiment in a line: Inhibition of CYP1A2 in human liver microsomes. The class given is ADME. A digest of the protocol:
as §2

Series [11] has as its target Metabotropic glutamate receptor 7 (Rattus norvegicus, UniProt P35400). The experiment in a line: Positive allosteric modulator activity at rat mGlu7 receptor expressed in HEK293 cells assessed as L-AP4-induced GIRK channel-mediated thallium flux treated 140s prior to L-AP4 challenge by fluorescence analysis. The class given is cell-based. The procedure, abridged:
as §1

A short description of series [12]: Fraction unbound in rat brain. Type of series: ADME, tissue-based. A digest of the protocol:
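Fraction unbound measured by rat brain homogenate binding.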

The target of series [13] is Metabotropic glutamate receptor 4 (Rattus norvegicus, UniProt P31423). The experiment in a line: Positive allosteric modulator activity at rat mGlu4 receptor expressed in HEK293 cells assessed as glutamate-induced GIRK channel-mediated thallium flux treated 140s prior to gluatamate challenge by fluorescence analysis. Type of series: cell-based. A digest of the protocol:
as §1

The target of series [14] is Metabotropic glutamate receptor 1 (Rattus norvegicus, UniProt P23385). The experiment in a line: Positive allosteric modulator activity at rat mGlu1 receptor expressed in HEK293 cells assessed as glutamate-induced calcium mobilization treated 140s prior to glutamate challenge by fluorescence assay. The class given is functional, cell-based. The procedure, abridged:
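HEK293 cells stably expressing rat mGlu1, 20000 cells/well, Fluo-4AM calcium flux. Vehicle or 10 µM compound (final) added, then a glutamate concentration–response curve 140 s later.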
(Calcium assays in cells follow changes in intracellular calcium, usually with a dye or a luminescent sensor.)

The nature of series [15]: Retention time of the compound by LCMS analysis. The class given is physicochemical.
Series [16] is described as follows: Drug uptake in Sprague-Dawley rat brain at 56.6 mg/kg, po after 1.5 hrs by LC-MS/MS analysis. The class given is ADME, organism-based. More on the design: dose 56.6 mg/kg, route oral. The following applies: read-out: Drug uptake. A digest of the protocol: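 Male Sprague–Dawley rats (250–375 g), fasted overnight, were dosed orally at 56.6 mg/kg in 20% HP-β-cyclodextrin (pH 6–7) during an amphetamine hyperlocomotion screen. Brain and plasma were taken at 1.5 h. Brain was homogenized in 70:30 2-propanol:water, and samples were diluted in acetonitrile with 50 nM carbamazepine internal standard. Analysis was C18 gradient LC-ESI-MS/MS against a standard curve.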

Series [17] relates to Rattus norvegicus. Put plainly: Antipsychotic activity in po dosed Sprague-Dawley rat assessed as reversal of amphetamine-induced hyperlocomotion administered for 30 mins prior to amphetamine challenge for 60 mins. The class given is functional, organism-based. The procedure, abridged: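 Male Sprague–Dawley rats (250–375 g), food-deprived overnight, habituated 30 min in locomotor chambers. Compound given po (3–100 mg/kg in 20% HP-β-CD, pH 6–7, ≤10 mL/kg) 30 min before amphetamine 1 mg/kg sc, then monitored 60 min (120 min total). Photobeam breaks over 60–120 min give percent reversal against the vehicle+amphetamine group, mean ± SE, n = 6–8.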

The test system of series [18] is Rattus norvegicus. Put plainly: Reversal of amphetamine-induced hyperlocomotion in Sprague-Dawley rat at 56.6 mg/kg, po administered for 30 mins prior to amphetamine challenge for 60 mins. Type of series: functional. A digest of the protocol:
(§3)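 Male Sprague–Dawley rats (250–375 g), food-deprived the evening before, were habituated 30 min in locomotor chambers. They were then dosed po with vehicle (20% HP-β-CD in water, pH 6–7, max 10 mL/kg) or test article, followed 30 min later by amphetamine 1 mg/kg sc, n = 6–8 per group. Photobeam breaks were counted per 5 min over 120 min. Percent reversal used t = 60–120 totals versus the vehicle + amphetamine group, reported as mean ± SE.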

For series [19], the system named is Rattus norvegicus. Put plainly: Antipsychotic activity in Sprague-Dawley rat assessed as reversal of amphetamine-induced hyperlocomotion at 100 mg/kg, po administered for 30 mins prior to amphetamine challenge for 60 mins. Type of series: functional. A digest of the protocol:
as §3

Chain of Metabotropic glutamate receptor 6 (P35349 whole entry): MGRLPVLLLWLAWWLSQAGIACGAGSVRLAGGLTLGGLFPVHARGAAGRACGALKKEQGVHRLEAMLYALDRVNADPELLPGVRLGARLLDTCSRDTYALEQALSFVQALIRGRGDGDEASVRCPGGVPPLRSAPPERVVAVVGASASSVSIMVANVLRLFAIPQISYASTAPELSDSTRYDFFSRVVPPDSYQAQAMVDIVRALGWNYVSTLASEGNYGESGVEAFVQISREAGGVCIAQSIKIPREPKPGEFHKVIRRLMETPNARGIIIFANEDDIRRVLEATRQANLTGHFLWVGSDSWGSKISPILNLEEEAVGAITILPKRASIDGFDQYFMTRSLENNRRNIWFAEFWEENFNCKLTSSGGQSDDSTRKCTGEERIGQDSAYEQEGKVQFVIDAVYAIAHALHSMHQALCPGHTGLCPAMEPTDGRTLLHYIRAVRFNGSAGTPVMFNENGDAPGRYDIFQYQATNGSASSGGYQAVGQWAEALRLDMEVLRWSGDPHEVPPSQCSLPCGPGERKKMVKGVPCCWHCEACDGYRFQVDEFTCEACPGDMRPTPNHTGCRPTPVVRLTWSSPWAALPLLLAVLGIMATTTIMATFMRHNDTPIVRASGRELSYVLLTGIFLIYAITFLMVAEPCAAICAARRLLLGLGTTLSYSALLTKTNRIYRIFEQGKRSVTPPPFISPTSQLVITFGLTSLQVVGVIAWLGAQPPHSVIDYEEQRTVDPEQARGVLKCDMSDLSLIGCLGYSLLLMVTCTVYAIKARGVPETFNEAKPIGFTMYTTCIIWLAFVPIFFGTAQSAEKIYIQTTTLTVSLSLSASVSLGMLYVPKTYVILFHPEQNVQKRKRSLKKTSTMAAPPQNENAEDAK
Chain of Cytochrome P450 3A4 (P08684 whole entry): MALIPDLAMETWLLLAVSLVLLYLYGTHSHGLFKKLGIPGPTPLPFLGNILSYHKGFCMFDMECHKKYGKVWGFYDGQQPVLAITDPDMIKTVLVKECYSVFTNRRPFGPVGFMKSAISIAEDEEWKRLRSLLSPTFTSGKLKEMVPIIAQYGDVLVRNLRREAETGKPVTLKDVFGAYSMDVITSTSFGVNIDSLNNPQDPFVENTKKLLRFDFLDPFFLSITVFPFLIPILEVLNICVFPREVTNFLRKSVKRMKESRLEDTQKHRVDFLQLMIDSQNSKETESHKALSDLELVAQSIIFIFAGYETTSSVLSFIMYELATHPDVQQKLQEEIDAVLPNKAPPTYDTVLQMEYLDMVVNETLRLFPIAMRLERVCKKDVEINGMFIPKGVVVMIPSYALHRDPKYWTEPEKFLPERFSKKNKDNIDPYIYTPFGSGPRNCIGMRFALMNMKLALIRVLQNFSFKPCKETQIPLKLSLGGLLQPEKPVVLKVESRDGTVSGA
Chain of Cytochrome P450 2C9 (P11712 whole entry): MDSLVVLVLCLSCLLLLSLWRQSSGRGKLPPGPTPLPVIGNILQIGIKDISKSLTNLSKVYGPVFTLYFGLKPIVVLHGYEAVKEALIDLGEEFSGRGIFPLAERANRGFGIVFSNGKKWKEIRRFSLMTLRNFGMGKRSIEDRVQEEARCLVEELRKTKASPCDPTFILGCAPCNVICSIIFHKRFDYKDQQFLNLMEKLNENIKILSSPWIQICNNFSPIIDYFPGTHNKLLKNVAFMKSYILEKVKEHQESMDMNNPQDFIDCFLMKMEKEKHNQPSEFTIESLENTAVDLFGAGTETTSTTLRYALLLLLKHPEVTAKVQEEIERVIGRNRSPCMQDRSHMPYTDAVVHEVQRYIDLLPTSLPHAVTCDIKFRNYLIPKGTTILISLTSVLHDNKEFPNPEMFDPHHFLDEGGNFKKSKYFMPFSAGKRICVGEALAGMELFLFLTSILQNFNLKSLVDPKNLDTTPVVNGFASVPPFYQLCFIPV
Chain of Metabotropic glutamate receptor 4 (P31423 whole entry): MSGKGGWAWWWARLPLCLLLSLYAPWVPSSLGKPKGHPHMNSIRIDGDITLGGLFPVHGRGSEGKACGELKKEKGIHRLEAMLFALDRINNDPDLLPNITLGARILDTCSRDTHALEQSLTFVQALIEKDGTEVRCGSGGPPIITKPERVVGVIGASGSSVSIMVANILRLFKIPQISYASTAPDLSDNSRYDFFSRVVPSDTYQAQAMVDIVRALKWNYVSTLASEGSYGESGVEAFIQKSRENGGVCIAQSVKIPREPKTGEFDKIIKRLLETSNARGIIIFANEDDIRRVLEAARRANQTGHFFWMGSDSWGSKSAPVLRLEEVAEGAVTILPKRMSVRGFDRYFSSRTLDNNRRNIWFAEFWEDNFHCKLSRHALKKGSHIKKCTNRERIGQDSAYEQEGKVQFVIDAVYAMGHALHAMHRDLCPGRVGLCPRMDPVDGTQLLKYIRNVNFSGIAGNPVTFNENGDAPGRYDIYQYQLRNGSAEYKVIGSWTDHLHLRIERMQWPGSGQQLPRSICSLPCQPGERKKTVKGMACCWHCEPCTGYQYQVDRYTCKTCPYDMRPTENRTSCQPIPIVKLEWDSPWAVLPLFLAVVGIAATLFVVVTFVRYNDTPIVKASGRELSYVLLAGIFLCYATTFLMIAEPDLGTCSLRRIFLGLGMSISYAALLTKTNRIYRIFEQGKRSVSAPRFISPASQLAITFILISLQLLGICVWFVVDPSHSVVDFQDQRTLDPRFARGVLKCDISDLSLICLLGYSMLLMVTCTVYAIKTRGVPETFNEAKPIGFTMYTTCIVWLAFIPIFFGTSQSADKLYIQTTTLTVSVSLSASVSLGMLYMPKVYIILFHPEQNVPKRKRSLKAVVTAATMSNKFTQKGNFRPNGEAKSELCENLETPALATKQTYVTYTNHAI
Chain of Metabotropic glutamate receptor 1 (P23385 whole entry): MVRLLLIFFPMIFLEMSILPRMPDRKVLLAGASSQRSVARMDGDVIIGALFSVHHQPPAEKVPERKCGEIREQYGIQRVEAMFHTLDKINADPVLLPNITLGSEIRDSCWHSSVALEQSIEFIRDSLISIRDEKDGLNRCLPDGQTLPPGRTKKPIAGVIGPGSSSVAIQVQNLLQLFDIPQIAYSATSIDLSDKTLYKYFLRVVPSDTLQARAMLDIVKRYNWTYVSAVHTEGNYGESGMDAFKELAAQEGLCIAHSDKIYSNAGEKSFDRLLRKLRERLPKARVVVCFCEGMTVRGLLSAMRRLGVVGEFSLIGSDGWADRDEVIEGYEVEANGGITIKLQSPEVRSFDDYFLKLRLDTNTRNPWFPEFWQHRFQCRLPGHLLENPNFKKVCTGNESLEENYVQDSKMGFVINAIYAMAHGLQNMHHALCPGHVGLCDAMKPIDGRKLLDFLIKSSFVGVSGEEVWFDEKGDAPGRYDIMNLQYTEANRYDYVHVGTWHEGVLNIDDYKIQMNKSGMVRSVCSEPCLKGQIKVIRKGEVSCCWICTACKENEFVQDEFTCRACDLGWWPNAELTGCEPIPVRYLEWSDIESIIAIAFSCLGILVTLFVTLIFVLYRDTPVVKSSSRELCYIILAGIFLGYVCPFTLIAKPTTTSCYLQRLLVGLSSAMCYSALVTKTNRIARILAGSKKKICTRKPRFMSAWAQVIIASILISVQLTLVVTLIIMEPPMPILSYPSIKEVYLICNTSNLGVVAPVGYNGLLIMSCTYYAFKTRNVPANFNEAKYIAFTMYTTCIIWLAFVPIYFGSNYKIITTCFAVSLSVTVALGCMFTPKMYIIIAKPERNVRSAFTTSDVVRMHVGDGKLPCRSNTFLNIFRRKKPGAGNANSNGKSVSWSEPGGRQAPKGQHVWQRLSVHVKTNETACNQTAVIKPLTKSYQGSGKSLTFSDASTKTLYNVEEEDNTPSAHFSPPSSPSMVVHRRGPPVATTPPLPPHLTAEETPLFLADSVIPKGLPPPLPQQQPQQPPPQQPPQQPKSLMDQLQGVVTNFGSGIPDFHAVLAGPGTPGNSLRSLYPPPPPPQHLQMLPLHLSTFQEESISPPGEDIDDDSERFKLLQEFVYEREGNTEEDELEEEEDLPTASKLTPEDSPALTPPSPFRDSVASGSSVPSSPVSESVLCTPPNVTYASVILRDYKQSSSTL
Chain of Metabotropic glutamate receptor 7 (P35400 whole entry): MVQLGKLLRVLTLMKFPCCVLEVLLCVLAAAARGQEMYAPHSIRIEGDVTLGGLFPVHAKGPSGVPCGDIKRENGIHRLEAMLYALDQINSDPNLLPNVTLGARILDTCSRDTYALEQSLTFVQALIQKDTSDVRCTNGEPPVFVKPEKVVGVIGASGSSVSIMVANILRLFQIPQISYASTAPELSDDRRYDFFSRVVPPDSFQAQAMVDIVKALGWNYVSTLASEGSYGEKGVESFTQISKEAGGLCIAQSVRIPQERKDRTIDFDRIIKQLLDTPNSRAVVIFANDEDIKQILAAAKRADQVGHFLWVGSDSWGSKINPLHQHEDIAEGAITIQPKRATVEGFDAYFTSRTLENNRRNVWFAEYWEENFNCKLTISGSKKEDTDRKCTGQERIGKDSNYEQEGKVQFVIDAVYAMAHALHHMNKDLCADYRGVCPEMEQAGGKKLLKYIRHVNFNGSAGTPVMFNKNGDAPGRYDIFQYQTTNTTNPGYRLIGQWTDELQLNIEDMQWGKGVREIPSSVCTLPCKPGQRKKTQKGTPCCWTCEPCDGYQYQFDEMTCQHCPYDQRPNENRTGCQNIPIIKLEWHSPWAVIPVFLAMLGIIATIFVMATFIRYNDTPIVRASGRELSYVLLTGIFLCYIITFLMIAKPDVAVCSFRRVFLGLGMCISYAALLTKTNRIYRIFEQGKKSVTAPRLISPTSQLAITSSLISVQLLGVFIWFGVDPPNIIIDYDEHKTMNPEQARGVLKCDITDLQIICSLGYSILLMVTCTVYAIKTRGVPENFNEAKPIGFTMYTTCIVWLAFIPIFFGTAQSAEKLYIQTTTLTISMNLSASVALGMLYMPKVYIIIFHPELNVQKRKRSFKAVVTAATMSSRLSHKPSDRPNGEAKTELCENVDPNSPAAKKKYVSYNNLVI

The EC50 is the midpoint of the concentration-response curve. As a reminder, the solubility is how much of the substance goes into solution per volume. High values mean much dissolved substance, low ones little dissolved substance. The IC50 is the point on the concentration scale where inhibition reaches its midpoint. Lower therefore signals greater potency in that assay. The term fraction unbound denotes the share of the substance not bound to proteins or other matrix. High values mean weak binding, low ones extensive binding. One may read the inhibition in vivo as the relative decrease from the control value, in per cent. With `O=C1NCCc2nc(OCc3cccc(F)c3)ccc21`, the “K(p,uu,brain)” value in series [1] turned out to be 1.1. Also, the EC50 in series [2], in [11], in [13] and in series [14] was > 10 µM throughout. In addition, the Activity result in series [3] and in [9] was “Non-toxic” in each case. The compound further gave a solubility in series [4] of 31 µg/mL (≈ 114 µM). For the same compound, the figures for the Fu in series [5] and in [7] were 0.034 and 0.047, respectively. Also, the results for the IC50 in series [6], in series [8] and in series [10] were > 30 µM, > 30 µM and 25.7 µM, respectively. For the same compound, the fraction unbound in series [12] worked out at 0.02. In series [15], this compound displayed a Retention_time of 0.736 min. In addition, in [16], the concentration at 1.5 h worked out at 16.6 µM. For the same compound, in series [17], the inhibition entry is “Dose-dependent effect”. The inhibition in vivo at 56.6 mg/kg in series [18] was > 30%. The inhibition in vivo at 100 mg/kg in series [19] came out at 55%.
